{"data": "Results collected from several papers", "target": "cAMP-dependent protein kinase catalytic subunit PRKX (PRKX, Homo sapiens, UniProt P51817)", "One construct used (P51817 1-358)": "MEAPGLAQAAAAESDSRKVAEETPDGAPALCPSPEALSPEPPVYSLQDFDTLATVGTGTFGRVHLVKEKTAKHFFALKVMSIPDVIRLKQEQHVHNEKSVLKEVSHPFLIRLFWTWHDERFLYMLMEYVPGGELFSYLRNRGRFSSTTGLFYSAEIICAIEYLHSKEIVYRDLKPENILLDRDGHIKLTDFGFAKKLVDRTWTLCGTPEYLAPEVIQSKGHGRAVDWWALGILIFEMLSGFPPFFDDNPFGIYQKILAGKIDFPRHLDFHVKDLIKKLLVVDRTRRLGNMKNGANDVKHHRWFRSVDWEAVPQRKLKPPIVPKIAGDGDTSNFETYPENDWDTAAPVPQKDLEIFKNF"}
{"Structure (SMILES)": "FC(F)(F)Oc1cccc(-c2cnc3ccc(-c4ccncc4)nn23)c1", "effect on": "cell-free assay", "method": "competition with immobilised ligand", "concentration": "5 µM", "remaining binding": "85%"}
{"Structure (SMILES)": "COc1cnc(Nc2cccc(S(N)(=O)=O)c2)nc1N1CCN(c2ccccc2)CC1", "effect on": "binding", "method": "competition with immobilised ligand", "concentration": "1 µM", "remaining binding": "100%"}
{"Structure (SMILES)": "CN(C)c1ncc(F)c(-c2cnn3ncccc23)n1", "effect on": "binding", "concentration": "1 µM", "remaining binding": "100%"}
{"Structure (SMILES)": "Cc1cc(C)c(-n2ccn3nc(-c4cccnc4)cc23)cc1NC(=O)c1cc(C#N)cc(S(F)(F)(F)(F)F)c1", "effect on": "cell-free assay", "method": "competition with immobilised ligand", "concentration": "0.1 µM", "remaining binding": "68.5%"}
{"Structure (SMILES)": "Cc1cnc(Nc2ccc(C(=O)N3CCC(N4CCCC4)CC3)cc2)nc1-c1cc2ccccc2s1", "effect on": "binding", "method": "competition with immobilised ligand", "concentration": "1 µM", "remaining binding": "72%"}
{"Structure (SMILES)": "CN(CCCC(F)(F)F)c1nccc(-c2cnn3ncccc23)n1", "effect on": "binding", "concentration": "1 µM", "remaining binding": "100%"}
{"Structure (SMILES)": "CCCOc1ccc([C@H]2[C@H](C(=O)O)[C@@H](c3ccc4c(c3)OCO4)CN2CC(=O)Nc2c(CC)cccc2CC)cc1", "effect on": "cell-free assay", "method": "competition with immobilised ligand", "concentration": "1 µM", "remaining binding": "91%"}
{"Structure (SMILES)": "COc1ccnn2ncc(-c3ccnc(N(C)C)n3)c12", "effect on": "binding", "concentration": "1 µM", "remaining binding": "100%"}
{"Structure (SMILES)": "O=C(Nc1c[nH]nc1C(=O)NC1CCNCC1)c1cc(F)cc(F)c1", "effect on": "binding", "method": "competition with immobilised ligand", "concentration": "1 µM", "remaining binding": "94%"}
{"Structure (SMILES)": "O=C(c1ccc(Nc2ncc(Cl)c(-c3cc4ccccc4s3)n2)cc1)N1CCC(N2CCCC2)CC1", "effect on": "binding", "method": "competition with immobilised ligand", "concentration": "1 µM", "remaining binding": "67%"}
{"Structure (SMILES)": "CCOC(=O)c1cc2cc(-c3cc(C(=O)NCc4ccc(C(=O)O)cc4)nn3C)ccc2[nH]1", "effect on": "cell-free assay", "method": "competition with immobilised ligand", "concentration": "0.1 µM", "remaining binding": "100%"}
{"Structure (SMILES)": "Nc1ncc2c(n1)-c1c([nH]c3ccc(C#CC4CC4)cc13)CCCC2", "effect on": "binding", "method": "competition with immobilised ligand", "concentration": "1 µM", "remaining binding": "79%"}
{"Structure (SMILES)": "C[C@@H](c1ccc(-n2cnc3c(N)ncnc32)cc1)N1CCc2nn(C)c(Cc3ccccc3)c2C1=O", "effect on": "binding", "method": "competition with immobilised ligand", "concentration": "0.1 µM", "remaining binding": "96%"}
{"Structure (SMILES)": "Cc1cnn2ncc(-c3ccnc(N(C)C)n3)c2c1", "effect on": "binding", "concentration": "1 µM", "remaining binding": "85%"}
{"Structure (SMILES)": "O=C(c1ccc(Nc2nccc(-c3cc4ccccc4s3)n2)cc1)N1CCC(N2CCCC2)CC1", "effect on": "binding", "method": "competition with immobilised ligand", "concentration": "1 µM", "remaining binding": "83%"}
{"Structure (SMILES)": "Cc1c(NC(=O)c2cc(C(N)=O)nc3cc(F)ccc23)c(C(F)(F)F)nn1Cc1ccc(C(C)(C)C)cc1", "effect on": "cell-free assay", "method": "competition with immobilised ligand", "concentration": "1 µM", "remaining binding": "94%"}
{"Structure (SMILES)": "C[C@@H]1CCN(c2nccc(-c3cnn4ncccc34)n2)C1", "effect on": "binding", "concentration": "1 µM", "remaining binding": "100%"}
{"Structure (SMILES)": "CNC(=O)Nc1ccc2c(c1)[C@@]1(CC2)OC(=O)N(CC(=O)N(Cc2ccc(F)cc2)[C@@H](C)C(F)(F)F)C1=O", "effect on": "cell-free assay", "method": "competition with immobilised ligand", "concentration": "1 µM", "remaining binding": "100%"}
{"Structure (SMILES)": "N[C@H]1CCN(c2nccc(-c3cnn4ncccc34)n2)C1", "effect on": "binding", "concentration": "1 µM", "remaining binding": "100%"}
{"Structure (SMILES)": "Cn1cc(Cl)c2c(Oc3c(F)cc(Nc4cc(Cl)nc(N)n4)cc3F)ccnc21", "effect on": "cell-free assay", "method": "competition with immobilised ligand", "concentration": "0.1 µM", "remaining binding": "100%"}
{"Structure (SMILES)": "COc1ncc2cc3ccccc3nc2c1C#N", "effect on": "cell-free assay", "method": "competition with immobilised ligand", "concentration": "5 µM", "remaining binding": "82%"}
